# Lipid droplet = modulators of hepatic lipid droplet formation | AML12 mouse hepatocytes, oleate lipid droplets, BODIPY imaging | inhibition, % at 6.5 µM | 0.4% of 240,000 active;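 active = lipid droplet intensity inhibited by at least 50%, with more than 500 cells counted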
#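 Assay system: AML12 mouse liver cells | Compound dosing: One dose, 6.5 µM compound | Read-out basis: Droplet intensity reduction, % inhibition | Measured by: Fluorescence imaging, 20x objective, two fields per well | Schedule: Overnight treatment with compound plus oleate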
# GRK2 aptamer HTS = inhibitors of human GRK2 displacing RNA aptamer | bead flow cytometry, FAM-aptamer displacement from GRK2 | inhibition of aptamer binding, % at 10 µM | 0.59% of 330,000 active | AID 488847;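 active = inhibition of aptamer binding above 40%, roughly 3 SD of noise, on plates passing a quality check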;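 also: median bead fluorescence of bound FAM aptamer so fluorescent compounds give negative values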
# Target sequence (P25098 whole entry, looked up): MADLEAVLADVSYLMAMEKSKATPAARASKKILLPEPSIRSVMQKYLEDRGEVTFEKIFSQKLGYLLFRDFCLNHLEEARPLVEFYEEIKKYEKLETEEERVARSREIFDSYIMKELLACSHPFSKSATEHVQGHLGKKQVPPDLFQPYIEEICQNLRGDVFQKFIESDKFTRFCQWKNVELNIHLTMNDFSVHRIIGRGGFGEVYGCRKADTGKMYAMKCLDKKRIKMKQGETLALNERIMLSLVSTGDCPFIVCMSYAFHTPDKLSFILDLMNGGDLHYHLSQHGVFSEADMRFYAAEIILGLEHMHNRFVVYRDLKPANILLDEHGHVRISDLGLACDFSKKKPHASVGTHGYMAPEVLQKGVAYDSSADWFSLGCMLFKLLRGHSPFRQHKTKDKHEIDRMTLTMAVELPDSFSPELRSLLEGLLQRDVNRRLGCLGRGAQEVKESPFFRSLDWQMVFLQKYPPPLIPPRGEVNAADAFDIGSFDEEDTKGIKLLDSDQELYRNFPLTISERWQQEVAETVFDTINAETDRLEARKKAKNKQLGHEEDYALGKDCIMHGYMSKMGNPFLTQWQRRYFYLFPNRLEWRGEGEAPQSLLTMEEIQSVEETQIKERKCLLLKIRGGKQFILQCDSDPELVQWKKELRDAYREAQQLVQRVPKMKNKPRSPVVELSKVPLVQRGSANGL
# Arrestin-AP2 inh = inhibitors of human beta-arrestin and AP2 interaction | FITC-arrestin peptide / GST-AP2 beads, flow cytometry; AP2 beta2 appendage carries R879A mutation | 0.31% of 340,000 active | inhibition, % at 10 µM;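 active = inhibition above a set limit, near 3 SD of compounds lacking own fluorescence, cut at about 54% in these data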;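 also: plate controls were DMSO wells for no effect and 5 µM unlabelled arrestin peptide for full effect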
#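 Material – GST-tagged AP2 beta2-adaptin appendage (R879A) on 4 µm glutathione beads · Probe or stimulus – fluorescein-tagged arrestin peptide at 50 nM final · Timing – 12 min plus 1 h, RT · Detection – bead flow cytometry, FITC channel · Read-out basis – inhibition as reduced fluorescein signal on beads, percent · Medium – PBS plus Tween 20 (0.05%) and BSA (0.1%)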
# TAG inh = inhibitors of triacylglycerol accumulation; H9c2 cells, Nile Red lipid (TAG) fluorescence; cells loaded with 200 µM oleic acid; inhibition, % at 12.5 µM; 0.66% of 230,000 active; AID 651582;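 active = pattern-corrected inhibition of lipid staining of at least 50% with the nuclear-stain viability signal not falling by more than 50%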;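 also: 0% = DMSO wells and 100% = triacsin C control wells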
# NTR1 ag = activates human neurotensin receptor 1 | 0.17% of 330,000 active | P30989 | NTR1-U2OS beta-arrestin-GFP spot imaging, agonist mode | AID 493036 | activation, % at 20 µM;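 active = activation at or above 40% of the spot to cytoplasm intensity ratio, with at least 20 cells analyzed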;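 also: 0% = DMSO without peptide and 100% = 100 nM NTR1 peptide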
# B2AR ag = activates human beta-2 adrenergic receptor causing internalization. Am2.2-beta2AR cells, FAP receptor internalization, flow cytometry. response, % (concentration not given with the values). 0.43% of 340,000 active. AID 504454;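 active = response above a set limit, near 3 SD of response in nonfluorescent compounds, cut at about 42% in these data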
# Arr AP2 CP1 = blocks beta-arrestin peptide binding to human AP2. inhibition, % at 10 µM. 2% of 1,300 active. shares compounds with Arrestin-AP2 inh. AID 504908. GST-AP2 beads, FITC arrestin peptide binding, flow cytometry; GST-fused beta2-adaptin appendage, R879A mutant;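 active = inhibition above a set limit, roughly 3 SD of non-fluorescent compound noise, cut at about 38% in these data; inactive = inhibition at or below that limit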;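 also: loss of bead fluorescence from 50 nM FITC arrestin peptide bound to appendage; 0% = negative control wells and 100% = excess unlabelled arrestin peptide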
# GST GSH counter = GST-GSH bead binding interference, counter-screen | inhibition, % at 10 µM | AID 588338 | 2% of 1,300 active | shares compounds with Arrestin-AP2 inh | GST-fluorescein binding to GSH beads, fluorescence;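 active = inhibition above 50%, about 3 SD of the inhibition seen with non-fluorescent compounds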;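 also: fluorescein maleimide labelled GST captured on 4 micron glutathione beads; higher means more loss of bead fluorescence from quenching or blocked binding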
# * = called active by the depositor; / = no result shown. Shown are actives, neighbours in structure and some others; about 2% of the full set was active somewhere.
SMILES,Lipid droplet,GRK2 aptamer HTS,Arrestin-AP2 inh,TAG inh,NTR1 ag,B2AR ag,Arr AP2 CP1,GST GSH counter
CCc1ccc(NC(=O)Nc2ccon2)cc1,6.7,1.0,4.3,4.9,2.5,8.1,/,/
Cc1oc(-c2cccs2)nc1CN1CCC(c2ccccc2)CC1,-12.8,0.0,-0.4,-13.1,2.9,0.7,/,/
CCOC(=O)c1cc2c(C)n(-c3ccc(OCC)cc3)c(C)c2cc(C(=O)OCC)c1=O,25.6,2.0,0.9,9.3,-0.5,-15.5,/,/
CCCOc1ccc(C(CC(=O)O)NC(=O)c2sc3ccccc3c2Cl)cc1 (configuration not stated),-3.7,1.0,-14.9,2.5,-0.8,-8.8,/,/
COc1cccc(NC(=O)CN2C(=O)COc3ccc(S(=O)(=O)N4CCOCC4)cc32)c1,5.1,3.0,-12.6,/,0.7,0.8,/,/
Cc1cc(=O)c2c(o1)C(=O)c1occc1C2=O,/,/,-11.8,2.2,/,-7.0,/,/
CN(CC(=O)Nc1cccc(F)c1)C(=O)C1CC(=O)N(Cc2ccccc2)C1 (configuration not stated),4.6,3.0,-3.9,5.1,0.4,-1.5,/,/
CCOc1ccccc1NC(=O)CSc1nnc(Cc2ccc(OC)cc2)c(=O)n1N,/,0.0,-3.7,38.1,6.8,-13.0,/,/
Cc1cccc(NC(=O)CN(C)C(=O)/C=C/c2ccccc2)c1C,/,/,1.3,-0.8,1.0,1.2,/,/
CCc1nnc(NC(=S)Nc2ccccc2)s1,-15.3,0.0,-2.3,2.4,1.1,-0.2,/,/
COc1ccc(/C=C/C(=O)Nc2ccc(OC)nc2)cc1,-21.6,6.0,-6.7,/,-1.3,3.9,/,/
COc1cc(/C=N/NC(=O)c2cccc([N+](=O)[O-])c2)ccc1OCc1ccccc1,-8.0,2.0,11.5,/,4.2,-1.8,/,/
COc1cccc(CN(C)CC(=O)Nc2cc3oc4ccccc4c3cc2OC)c1,-3.0,2.0,2.6,1.0,3.2,0.4,0.6,-0.4
CCCn1c(SCC(=O)N2CCN(CC)CC2)nc2c1c(=O)n(C)c(=O)n2C,-5.2,0.0,6.8,/,-1.5,1.8,/,/
c1ccc2c(c1)c1ccccc1n2CN1CCOCC1,-6.4,2.0,82.6*,1.6,2.2,5.3,-1.3,-9.0
O=C(Cn1cnc([N+](=O)[O-])c1)c1ccc(Cl)cc1,/,2.0,3.6,-7.6,3.2,1.1,/,/
COc1ccccc1OCCC(=O)Nc1ccc2c(c1)OCO2,/,0.0,57.0*,-9.7,2.0,-7.1,1.1,-0.8
CCOC(=O)C1=C(COC(=O)COc2ccccc2C(C)C)NC(=O)NC1C (configuration not stated),/,/,60.7*,3.0,1.0,-3.9,12.4,1.2
Cc1cc(=O)oc2cc(NC(=O)c3cc4ccccc4o3)ccc12,3.5,0.0,/,/,-1.1,/,/,/
COc1ccc(NS(=O)(=O)c2cccc(C(=O)NCC(c3ccco3)N3CCCCC3)c2)cc1 (configuration not stated),/,0.0,59.3*,-11.7,-1.1,5.9,27.2,-4.1
O=C(Nc1ccc(F)cc1)N(CCCN1CCOCC1)Cc1cc2cc3c(cc2[nH]c1=O)OCO3,-6.2,2.0,67.6*,-8.5,-0.9,-6.9,-6.5,-5.6
COc1cccc(-c2cc(NC=O)c3ncc(-c4cc(OC)c(OC)c(OC)c4)n3c2)c1,/,/,/,44.9,/,/,/,/
CC1(C)C=Cc2cc(-c3coc4cc(O)cc(O)c4c3=O)cc(O)c2O1,/,0.0,4.3,/,10.0,-3.7,/,/
COc1ccc(/C=C/C(=O)OCC(=O)N2CC(=O)Nc3ccccc32)cc1,-8.0,0.0,-6.0,/,-0.1,-3.7,/,/
C[C@@H]1CN([C@H](C)CO)C(=O)CCCn2cc(nn2)CO[C@H]1CN(C)S(=O)(=O)c1cccc(F)c1,/,/,/,-0.6,/,/,/,/
SMILES,Lipid droplet,GRK2 aptamer HTS,Arrestin-AP2 inh,TAG inh,NTR1 ag,B2AR ag,Arr AP2 CP1,GST GSH counter
CCOC(=O)C1=C(COC(=O)COc2cccc(C)c2C)NC(=O)NC1C (configuration not stated),/,0.0,-10.5,-9.4,0.9,-0.5,0.2,3.2
O=S(=O)(NCC1CCCO1)c1ccc(Cl)c2ccccc12 (configuration not stated),/,/,/,-20.6,/,/,/,/
O=C(COC(=O)Cn1cnc2ccccc21)Nc1ccc2c(c1)C(=O)c1ccccc1C2=O,1.0,0.0,100.0*,5.7,8.7,19.4,23.6,33.4
COc1ccc(NC(=O)/C(C#N)=C\c2ccc(N3CCOCC3)o2)cc1,-0.8,0.0,-11.3,3.3,-2.3,-6.1,/,/
O=C(CC(=O)c1ccccc1)Nc1ccccc1C(F)(F)F,/,0.0,10.7,/,-0.9,5.5,12.6,3.4
O=c1[nH]c(=O)n(Cc2ccco2)c2c1C(C(F)(F)F)(C(F)(F)F)N=C(C1CCCCC1)N2,-2.7,1.0,-3.2,/,0.8,-13.4,/,/
Cc1noc(C)c1CCC(=O)Nc1cc(C(=O)O)ccc1Cl,/,/,/,13.0,/,/,/,/
CC(C)C(=O)Nc1c2c(nn1-c1ccc(F)cc1)CSC2,-14.8,1.0,29.7,/,-0.9,-2.4,/,/
COc1ccc(S(=O)(=O)N2CCCCCC2)cc1C(=O)NCCc1ccccc1,/,0.0,61.4*,0.1,0.4,-4.7,18.7,-2.6
Cc1ccc(-c2nnc(SCC(=O)N/N=C/c3ccccc3C(=O)O)n2C2CCCCC2)cc1,12.7,0.0,67.9*,/,-0.9,0.9,4.0,-5.1
CCOc1ccc(OCCC(=O)N2CCN(S(=O)(=O)c3ccc(OCC)cc3)CC2)cc1,-2.8,5.0,21.2,-11.7,3.0,-8.1,/,/
CCOC(=O)C1=C(COC(=O)C2CC(=O)N(CCc3ccccc3)C2)NC(=O)NC1C (configuration not stated),/,0.0,4.2,2.7,3.5,1.4,/,/
CC1(C(=O)Nc2cccc(C(F)(F)F)c2)Cc2c(-c3cccc(C(N)=O)c3)ccnc2O1 (configuration not stated),/,/,/,7.3,/,/,/,/
COCCNC(=O)Cn1nc(-c2ccc(Cl)cc2)c2ccccc2c1=O,-15.4,2.0,63.8*,/,-1.1,-3.7,-4.2,2.6
Nc1nc(-c2ccccc2)nc2sc3c(c12)CCCC3,42.0,0.0,65.0*,-2.7,8.4,-6.9,20.8,-2.9
